Variants at the floor of the assay were thinned out.
B1: tRNA (parent)
chain: GUUCCGUUGGCGUAAUGGUAACGCGUCUCCCUCCUAAGGAGAAGACUGCGGGUUCGAGUCCCGUACGGAACG

Variants of: B1
Assay: yeast fitness relative to wild type (ratio to wild type); higher = fitter; tRNA-Arg(CCU), competitive growth, 37 C, YPD
Summary of the method: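 Changes in genotype frequencies gave Darwinian fitness relative to wild type. Frequencies were read by 100-nucleotide paired-end sequencing of gene amplicons before and after pooled Saccharomyces cerevisiae strains, carrying tRNA-Arg(CCU) gene variants at the native locus, were competed in YPD at 37°C for 24 hours in six replicates. A genotype was kept only with ≥ 100 starting reads, and estimates < 0.5 were set to 0.5.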

Variant | yeast fitness
GUUCCGUUGGCGUAAGGGUAACGCGUCUCCCUCCUAAGGUGAAGACUGCGGGUUCGAGUCCGGUACGGAACG | 0.566
GUUCCGUUGGCGUAACGGUAACGCGUCUCCCUCCUAAGGAGAAGACUGCGGCUUCGAGUCCCGUACGGAGCG | ≤ 0.5
GUUCCGUUGGCGUAAGGGUAACGCGUCUUCCUCCUAAGGAGAAGAUUGCGGGUUCGAGUCCCGUACCGUACG | 0.521
GUUCCGUUGGCGUAACGGUAACGCGUCUCAUUCCUAAGGAGAAGACUGCGGGUUCGAGUCCCGUACGGAACG | 0.834
GUUCCGUUGGCGUAACGGUAACGCGUCUCCCUCCUAAGGAGAAGACUGCGGGUUCGAGUCCUGUACGGAACG | 1
GUUCCGUUGGCGUAACGGUAACGCGUCUUCCUCUUAAGGAGAAGACUGCGGGUUCGCGUCCCGCACGGAACG | ≤ 0.5
GUUCCGUUGGCGUAACCGUAAGGCGUCUCCCUCCUAAGGAGAAGACUGCGGGUUCGAGUCCCGUACGGAACG | 0.534
GUUCCGUUGGCGUAAGGGUAACGCGUCUCCCUCCUAAGGAGAAGACUGCGGGUUCGAGUCCCGUUCGGAUCG | 0.64
GUUCCGUUGGCGUAAGGGUAACGCGUCUCCCUCCUAAGGAGAAGACUGCGGGUUCGAGUACCGUACGGAACG | 0.606
GUUCCGUUGGCGUAAGGGUAACGUGUCUCCCUCCUAAGGAGAAGACUGGGGGUUCGAGUCCCGUAUGGAACG | ≤ 0.5
GUUCCGUUGGCGUAAGGGUAACGCGUCUCCGUCCUAAGGAGAAGACUGCGGGUUUGAGUCACGUAUGGAACG | ≤ 0.5
GUUCCGUUGGCGUAAGGGUAACGUGUCUCCCUCCUAAGGAGAAGACUGGGGGUUGGAGUCCCGUACGGAACG | ≤ 0.5
GUUCCGUUGGCGUAACGGUAACGCGUCUCCCUCGUAAGGAGAAGACUGCGAGUUCGAGUCCCGUACGGAACG | 0.534
GUUCCGUUGGCGUAACCGUAACGCGUCUCCCUCCUAACGAGAAGAUUGCGGGUUCGACUCCCGUACGGAACG | 0.64
GUUCCGUUGGCGUAAGGGUUACGCGUCUCCCUCCUAAAGAGAAGACUGCGGGUUCGAGUCCCGUACGGAACG | 0.538
GUUCCGUUGGCGUAACGGUAACGCGUCUCCCUCCUAAGGAGAAGACCGCGGGUUCGAGUUCAGUACGGAACG | ≤ 0.5
GUUCCGUUGGCGUAAGGGUAACGCGUCUCCUUCCUAAGGAGUAGACUGCGGGUUCGAGUCCCGUACGGAACG | 0.522
GUUCCGUUGGCGUAAGGGUAACGCGUCUCCCUCCUAACGAGAAGACUGCGGGUUCGAGUCCCGUACGGAACG | 0.653
GUUCCGUUGGCGUAACGGUAACGCGUCUCCCUCCUAAGGAGAAGACUGCCGGUUCGAGUCCCGUAUGGAACG | 0.584
GUUCCGUUGGCGUAACGGUAACGCGUGUCCCUCCUAAGGAGAAGACUGCGGAUUCGAGUGCCGUACGGUCCG | ≤ 0.5
GUUCCGUUGGCGUAACGGUAACGCGUCUCCAUCUUAAGGAGAAGACUGCGGGUUCGAGUCCCGUACGGCACG | ≤ 0.5
GUUCCGUUGGCGUAACGGUAACGCGUCUCCCUCAUAGGGAGAAGACUGCGGGUUCGAGUCCCGUACGGAACG | ≤ 0.5
GUUCCGUUGGCGUAAGGGUAACGCGUCUCGCUCCUAAGGAGAAGACUGCGGGUUGGAGUCCCGUACGGAACG | ≤ 0.5
GUUCCGUUGGCGUAAGGGUAACGCGUCUCCCUCCUAAGGAGAAGACUGCGGGUUCGAGUCCCGUAUGGCACG | 0.728
GUUCCGUUGGCGUAAGGGUUACGCGUCUCCCUCCUAAGGAGAAGACUGCGGGUUCGAGUGCCGUACGGAACG | ≤ 0.5

Variant | yeast fitness
GUUCCGUUGGCGUAAGGGUAACGCGUCUCCCUCGUAAGGAGGAGACUGGGGGUUCGAGUCCUGUACGGCACG | 0.506
GUUCCGUUGGCGUAAGGGUAACGCGUCUCCCUCCUCAGCAGAAGACUGCGGGUUCGAGUCCCAUUCGGAACG | ≤ 0.5
GUUCCGUUGGCGUAAGGGUGACGCGUCUCCCUCCUAAGGAGAAGACUGCGGGUUCGAGUCCCGUACGGAACG | 1
GUUCCGUUGGCGUAACGGUAACGCGUCUCCCUCGUAAGGAGAAGACUGCGGGUUUGAGUCCCGUACGGAACG | ≤ 0.5
GUUCCGUUGGCGUAACGGUAACGCGUCUCCCUCCUAAGGAGAAGACUGCGGGUUCGAACCCCGUACGGAACG | 0.555
GUUCCGUUGGCGUAACGGUAACGCGUCUCCCUCCUAAGGAGAAGACUGCGGGUUCAAGUCCCGUACCGAACG | 0.514
GUUCCGUUGGCGUAACGAUAACGCGUCUCCCUCGUAAGAAGAAGACUGCGGGUUCGAGUCCGGUACGGAACG | ≤ 0.5
GUUCCGUUGGCGUAACGGUAACGCGUCUCCCCCCUAAGGAGAAGACUGAGGGUUCGAGUCCCGUACGGAACG | 0.617
GUUCCGUUGGCGUAAGGGUCACGCGUCUCCCUCCUAAGGAGAAGACUGCGGGUUCGAGUCCCGUACCGAACG | ≤ 0.5
GUUCCGUUGGCGUAACGGUAACGCGUCCCCCUCCUAAGGAGAAGACUGCGGGUUCGAGUCCCGUACGGAACG | 0.859
GUUCCGUUGGCGUAAGGGUAAAGCGUCUCCCUCCUAAGGAGAAGACUGCGGGUUCGAGUCACGUACGGAACG | ≤ 0.5
GUUCCGUUGGCGUAAGGGUAACGCGUCUGCCUCCUAAGGAGAAGACUGGGGGUUCGAGUCCCGUUCGGAACG | ≤ 0.5
GUUCCGUUGGCGUAAGGGUAACGCGUCUCCCUCCUAAGGAGAAGACUGCGGGUUCGGGUCCGGUAUGGAACG | 0.517
GUUCCGUUGGCGUAACGGUAACGCGUCUCCCUCCUAAGGAGAAGACUGCGAGUUCGAGUCCCGUACGGAACG | 0.633
GUUCCGUUGGCGUAAGGGUAACGCGUCUUUCUCCUAAGGAGAAGACUGCGGGUUCGAGUCCCGUACGGAACG | ≤ 0.5
GUUCCGUUGGCGUAACGGUAACGCGUCUCCCUCGUAAGGAGAAGACUGCGGGUUCGAGUCCCGUUCUGAACG | ≤ 0.5
GUUCCGUUGGCGUAACGGUAACGCGUCUCCCUCCUAAGGAGAAGACUGCGGAUUCAAGUCCCGUACGGAACG | 0.69
GUUCCGUUGGCGUAAGGGUAACGCGUCUCCCUCCUGAGGAGAAGACUGCGGGUUCGAGUCCCGUGCGGAACG | ≤ 0.5
GUUCCGUUGGCGUAAGGGUAACGCGUCUCCCUCCUAAGGAGAAGUCUGCAGGUUCGAGUCCCGUACGGCACG | 0.631
GUUCCGUUGGCGUAACGGUAACGCGUCUCCCUCCUAAGGAGAAGACUGCGGGUUCGAGACCCGUACGGAACG | 0.852
GUUCCGUUGGCGUAACGGGAACGCGUGUCCCUCUUAAGGUGAAGACUGCGGGAUCGAGUCCCGUACGGAUCG | 0.674
GUUCCGUUGGCGUAACGGUAACGCGUCUCCAUCCUAAGGAGAAGACUGCGAGUUCGAGUCCCGUACGGAACG | ≤ 0.5
GUUCCGUUGGCGUAACGGUAACGCGUCUCCCUCCUAAGGAGAAGACUACGGGUUCGAGUCCCGUACGGAUCG | 0.798
GUUCCGUUGGCGUAACGGUAACGCGUCUCCCUCCUAAGGAGAAGACUGGGGGUUCGAGUCCUGUACGGAACG | 0.528
GUUCCGUUGGCGUAACGGUAACGCGUCUCCAUCCUAAGGAGUAGACUGCGGGUUCGAGUCCGGUACGGACCG | ≤ 0.5

Variant | yeast fitness
GUUCCGUUGGCGUAACGGUAACGUGUCUCUCUCCUAAGGAGAAGACUGCGGGUUCGAGUCCCGUAUGGAACG | ≤ 0.5
GUUCCGUUGGCGUAACGGUAACGCGUCUUCCUCCUUAGGCGAAGAUUGCGGGUUCGAGUCCCGUACGGAACG | ≤ 0.5
GUUCCGUUGGCGUAACGGUAACGCGUCUCCCUCCUAAGGAGAAGACUCCGGGUUCGAGUCCUGUGCGGAACG | ≤ 0.5
GUUCCGUUGGCGUAACGGUAACGCGUCUCCCUCCUAAGGAGAAGACAGCGGGUUCGAGUCCCGUACGAAACG | ≤ 0.5
GUUCCGUUGGCGUAAGGGUAACGCGUCUUCAUCCUAAGGAGAAGAUUGCGGGUUCGAGUCCCGUACGGAACG | 0.716
GUUCCGUUGGCGUAACGGUAACGCGUCUCCCUCCUAAGGAGAAGACUGCGGGUUCGACUCCCGUACGGAACG | 1.06
GUUCCGUUGGCGUAAGGGUAUCGCGUCUCCCUCGUAAGGUGAAGACUGCGGGUUCGAGUCCCGUACGGAACG | 0.624
GUUCCGUUGGCGUAAGGGUGACGCGUCUCCCUCCUAAGGAGAAGACUGCGGGUUCGAGUCCCGUACGGCACG | 0.749
GUUCCGUUGGCGUAACGGUAACGCGUCUCCCUCCUAAGGAGAAGACUGAGGGUUCGAGUCCCGUACGGAACG | 0.731
GUUCCGUUGGCGUAAGGGUAACGCGUCUGCCUCCUAAGGAGAAGAUUGCGCGUUGGAGUCCCGUACGGAACG | ≤ 0.5
GUUCCGUUGGCGUAAGGGUAACGCGUCUCCCUCCUAAGGAGAAGACUGCGGGUUCGAGUCCCGUAUGGAACG | 0.875
GUUCCGUUGGCGUAAGGGUAACGCGUUACCCUCCUAAGGAGAAGACUGCGGCUACGAGUCCCGUAUGGAACG | ≤ 0.5
GUUCCGUUGGCGUAAGGGUAACGCGUCUCUCUCCUAAGGAGAAGAGUGCGGGUUCGAGUCCCGUACGGAACG | 0.541
GUUCCGUUGGCGUAACGGUAACGCGUGUCCCUCCUAAGGAGAAGACUGCGGGUUCGAGUCCCGUACGGAACG | 0.727
GUUCCGUUGGCGUAAGGGUAACGCGUCUCCCUCGUACGGAGAAGACUGCGGGUUCGAGUCCCGUACGGAACG | 0.706
GUUCCGUUGGCGUAAGGGUAACGCGUCUCCCUCCUAAGGAGAAGACUGCGGGUUCGAGUCCAGUACGGAACG | 0.643
GUUCCGUUGGCGUAAGGGUAAAGCGUCUCCCUCCUAAGGAGAAGACUGCGGGUUCGAGUCCAGUACGGAACG | ≤ 0.5
GUUCCGUUGGCGUAACGGUAACGCGUCUCCCUCCUAAGCAGAAGACUGCGGGUUCGAGUCCCGUACGGAACG | 0.696
GUUCCGUUGGCGUAACGGUAACGCGUCUCCCCCCUAAGGAGAAGACUGCGGGUUCGAGUCCCGUACGGAACG | 0.918
GUUCCGUUGGCGUAACGGUAACGCGUCUCCCACCUAAGGAGAAGACUGCGGGUUCGAGUCCCGUACGGAACG | 0.682
GUUCCGUUGGCGUAACGGUAACGCGUCUCUCUCCUAAGGAGAAGACUGCGGGUUCGAGUCCCGUACGGAACG | 0.893
GUUCCGUUGGCGUAACGGUAACGCGUGUCCCUCCUAAGGAGAAGACUCCGGGUUCGAGUCCCGUCCGGAACG | ≤ 0.5
GUUCCGUUGGCGUAACGGUAACGCGUUUCCCUCCUAAGGAGAAGACUGCGGGUUCGAGUCCCAUGCGGAACG | ≤ 0.5
GUUCCGUUGGCGUAACGAUAACGCGUCACCAACCUAAGGAGAAGACUGCGGGUUCGGGUCCCGUACAGAACG | 0.962
GUUCCGUUGGCGUAACGAUAACGGGUCUCCCUCCUAAGGAGAAGUCCGCGGGUUCGAGUCCCGUACGGAACG | ≤ 0.5

Reference: the RNAGym collection of RNA variant scans (doi:10.1126/science.aae0568)
